Experimental data pooled from the literature.
Each line is one published result; the experiments were not run side by side.
Effect on: cell growth or viability

Structure (SMILES) | cell line | method | concentration | time | measurement | result
C=CC(=O)N1CCC[C@@H](n2nc(-c3ccc(Oc4ccccc4)cc3)c3c(N)ncnc32)C1 | U-937 | ATP luminescence |  | 72 h | GI50 | 6.4 µM
COC(=O)COc1ccc(NC(=O)C2(c3ccccc3)CC2)cc1Br | U-937 | ATP luminescence |  | 72 h | GI50 | 6.1 µM
COc1cc(-c2ccc(-c3ccc(C(=N)N)nc3)s2)cc(OC)c1OC | IGROV-1 | SRB |  |  | GI50 | 2.63 µM
Cc1ccc(-c2cc(-c3ccc4oc(=O)cc(C)c4c3O)nc(N)n2)cc1 | KB | MTT | 8 µg/mL | 72 h | inhibition | 0%
COC(=O)COc1ccc(NC(=O)C2(c3ccc(F)cc3)CC2)cc1 | U-937 | ATP luminescence |  | 72 h | GI50 | 5.9 µM
CCn1c(-c2nonc2N)nc2c(C#CC(C)(C)O)ncc(OC[C@H]3CCCNC3)c21 | UACC-903 | resazurin |  | 72 h | EC50 | 83 µM
C=CC(=O)N1CCC[C@@H](n2nc(-c3ccc(Oc4ccccc4)cc3)c3c(N)ncnc32)C1 | MINO | ATP luminescence |  | 72 h | GI50 | 6.31 µM
Cc1cc(=O)oc2ccc(-c3cc(-c4ccccc4)nc(N)n3)c(O)c12 | KB | MTT | 8 µg/mL | 72 h | inhibition | 0%
CC#CC(=O)N1CC[C@@H](n2cc(-c3ccc(Oc4c(F)cccc4F)cc3)c3c(N)n[nH]c(=O)c32)C1 | MINO | ATP luminescence |  | 72 h | GI50 | 5.18 µM
COC(=O)COc1ccc(NC(=O)C2(c3cccc(Br)c3)CC2)c(C)c1 | U-937 | ATP luminescence |  | 72 h | GI50 | 3.2 µM
C=CC(=O)N1CCN(c2nc(=O)n(-c3c(C)ccnc3C(C)C)c3nc(-c4c(O)cccc4F)c(F)cc23)[C@@H](C)C1 | LS-513 |  |  | 5 days | EC50 | > 10 µM
Cc1cc(=O)oc2ccc(-c3cc(-c4ccc(Br)cc4)nc(N)n3)c(O)c12 | KB | MTT | 2 µg/mL | 72 h | inhibition | 0%
COC(=O)COc1cccc(NC(=O)C2(c3cccc(Br)c3)CC2)c1 | U-937 | ATP luminescence |  | 72 h | GI50 | 3.5 µM
C=CC(=O)N1CCN(c2cc(-c3noc([C@@]4(C)CCCc5sc(N)c(C#N)c54)n3)nc(N3CCN(C)C[C@@H]3C)c2)CC1 | LS-513 |  |  | 5 days | EC50 | 4.7 µM
Cc1cc(=O)oc2ccc(-c3cc(-c4ccc(Cl)cc4)nc(N)n3)c(O)c12 | KB | MTT | 32 µg/mL | 72 h | inhibition | 54%
COC(=O)COc1ccc(NC(=O)C2(c3ccc(Cl)cc3)CC2)cc1Br | U-937 | ATP luminescence |  | 72 h | GI50 | 1.6 µM
Cc1cc(=O)oc2ccc(-c3cc(-c4cccc(Cl)c4)nc(N)n3)c(O)c12 | KB | MTT | 2 µg/mL | 72 h | inhibition | 0%
COC(=O)COc1cccc(NC(=O)C2(c3cccc(C)c3)CC2)c1 | U-937 | ATP luminescence |  | 72 h | GI50 | > 200 µM
Cn1nnc2c(C(N)=O)ncn2c1=O | SNU1 |  |  |  | EC50 | 243 µM
